High-throughput results deposited in PubChem by several laboratories.
Shown are actives, neighbours in structure and some others; about 2.9% of the full set was active somewhere.
MIN6 prolif-1: induces beta-cell replication in MIN6 cells | MIN6 cells proliferation, ATPlite luminescence, 48 h; cells starved in 0.2% serum; 100% = growth in 10% serum | proliferation, % at 10 µM | hit rate 0.29% among 330,000 | AID 2380;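 active = compounds whose signal lies at least 3.5 SD above the mean of all wells on their plate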;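 note: 0% = DMSO-treated cells in low-serum medium and 100% = 10% serum control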
TAG inh: triacylglycerol accumulation inhibition | hit rate 0.66% among 230,000 | H9c2 cells, Nile Red lipid (TAG) fluorescence; cells loaded with 200 µM oleic acid | inhibition, % at 12.5 µM;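 active = pattern-corrected inhibition of lipid staining of at least 50% with the nuclear-stain viability signal not falling by more than 50%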;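 note: 0% = DMSO wells and 100% = triacsin C control wells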
hiPSC survival: increases survival of single human iPS cells; survival enhancement, % at 20 µM; hit rate 0.044% among 360,000; hiPSC single-cell survival, ATPlite luminescence; 100% = ROCK inhibitor wells, 0% = DMSO; in the data active = survival enhancement above about 18%;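 note: cells exposed to compounds for 16 hours before the ATP read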
Rev-erbA mod: modulators of human Rev-erb alpha DNA binding; P20393; Rev-erbα–FITC-DNA binding, fluorescence polarization, 90 min; activity, % at 10 µM; hit rate 0.79% among 370,000; AID 1259318;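 active = activity above about 14%, limit read from the data; passing the limit was not always enough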;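 note: 0% = DMSO wells with 35 nM protein and 100% = DMSO wells with 750 nM protein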
Target sequence (P20393 whole entry, looked up): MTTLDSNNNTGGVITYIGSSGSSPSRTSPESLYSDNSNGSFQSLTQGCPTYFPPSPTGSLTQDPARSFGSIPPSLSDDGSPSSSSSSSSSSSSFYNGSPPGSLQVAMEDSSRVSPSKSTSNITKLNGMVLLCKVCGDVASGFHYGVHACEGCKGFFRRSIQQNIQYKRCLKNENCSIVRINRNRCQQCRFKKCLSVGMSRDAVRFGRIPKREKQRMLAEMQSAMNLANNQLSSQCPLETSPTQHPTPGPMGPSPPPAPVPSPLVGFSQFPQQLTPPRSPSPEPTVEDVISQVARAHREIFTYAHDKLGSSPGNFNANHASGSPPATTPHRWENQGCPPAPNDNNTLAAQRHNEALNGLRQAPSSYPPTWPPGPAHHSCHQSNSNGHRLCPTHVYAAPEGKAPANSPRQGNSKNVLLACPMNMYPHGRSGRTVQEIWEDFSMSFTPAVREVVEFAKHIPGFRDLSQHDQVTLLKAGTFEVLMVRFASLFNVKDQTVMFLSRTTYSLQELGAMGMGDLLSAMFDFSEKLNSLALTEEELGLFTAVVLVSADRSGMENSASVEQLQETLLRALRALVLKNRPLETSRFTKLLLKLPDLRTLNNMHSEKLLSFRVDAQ
PG9 binder: binds the HIV-1 gp120 antibody PG9; TR-FRET gp120-PG9 antibody binding; inhibition, % at 6.7 µM; hit rate 0.43% among 360,000; AID 624416; in the data active = inhibition above about 8.5%
T cruzi inh: T. cruzi replication inhibition; T. cruzi beta-gal in NIH3T3, luminescence, 90 h; inhibition, % (concentration not given with the values); hit rate 1.4% among 300,000; AID 1885;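 active = mean inhibition across valid replicates above about 55%, limit read from the data; inconclusive = mean below that limit but half or more replicates reach it; inactive = mean below it, under half of replicates reach it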;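 note: signal also drops with host cell toxicity which is not excluded here; 0% = plate median of DMSO wells and 100% = zero luminescence signal; higher percent means less beta-gal luminescence so fewer parasites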
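Read-out: Parasite load inhibition, % | Test system: Mouse NIH/3T3 fibroblasts infected with β-gal-expressing T. cruzi Tulahuen C4 | Amount: 5,000 cells/well | Medium: DMEM, 2% fetal bovine serum | Signal: GalScreen β-gal luminescence, detergent lysis, 60 min | Timing: 3 h attach, ≥90 h co-culture | Also added: Tulahuen C4 trypomastigotes, 5000/well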
MIN6 prolif-2: MIN6 beta-cell replication induction, confirmed; proliferation increase, % at 50 µM; shares compounds with MIN6 prolif-1; MIN6 beta-cell proliferation, ATPlite luminescence, 48 h; cells kept in 0.2% serum; scaled between 0.2% and 10% serum; 920 tested, under 10 active;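 active = proliferation increase above 40% at any of the four tested concentrations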
The depositor's hits bear a star; ? = inconclusive; . = no result shown.

SMILES	MIN6 prolif-1	TAG inh	hiPSC survival	Rev-erbA mod	PG9 binder	T cruzi inh	MIN6 prolif-2
CC(Cc1ccccc1)NC(=O)/C=C/C(=O)O (stereo not drawn)	7.3*	5	1	-6	-1	-1	0
c1ccc(P(c2ccccc2)c2ccccn2)cc1	5.8*	-10	0	1	-1	-17	-2
CC/C=C/CC(=O)N[C@@H](c1ccccc1)[C@@H](O)C(=O)O[C@H]1C[C@@]2(O)[C@@H](OC(=O)c3ccccc3)C3[C@](C)(C(=O)[C@H](OC(C)=O)C(=C1C)C2(C)C)[C@@H](O)C[C@H]1OC[C@@]31OC(C)=O (stereo partly drawn)	-5	.	0	0	0	45	.
NCCc1c[nH]c2ccc(C(N)=O)cc12	-3	-2	-1	-2	0	.	.
O=C(N/N=C/c1c(O)n(Cc2ccco2)c(=O)[nH]c1=O)c1ccccc1O	8.0*	-10	0	5	0	1	-5
CC1CCC(NCC(O)c2ccccc2)CC1 (stereo not drawn)	-2	.	-4	-4	-1	-4	.
CNC(=O)O/N=C/c1nn(C(=O)C(C)(C)C)cc1Br	5.1*	1	-1	-4	0	-2	-2
CC1=CC(=C2C(=O)NC(=O)NC2=O)C=C(C(F)(F)F)N1Cc1ccccc1	9.2*	1	1	-3	0	-28	4
CCCCC(=O)N/N=C/c1c(O)n(Cc2ccco2)c(=O)[nH]c1=O	-2	.	-2	-6	-1	6	.
O=C(Nc1ccc(Cl)cc1)N1CC2CC(C1)c1cccc(=O)n1C2 (stereo not drawn)	1	17	0	3	-1	-4	.
CC1=CC(=C2C(=O)NC(=S)NC2=O)C=C(C(F)(F)F)N1CCc1ccccc1	-2	.	.	.	.	-4	.
CC(=O)O[C@@]12CO[C@@H]1C[C@H](OC1OCC(O)C(O)C1O)[C@@]1(C)C(=O)[C@H](O)C3=C(C)[C@@H](OC(=O)[C@H](O)[C@@H](NC(=O)c4ccccc4)c4ccccc4)C[C@@](O)([C@@H](OC(=O)c4ccccc4)C12)C3(C)C (stereo partly drawn)	0	.	-1	-4	-2	6	.
Cn1c(O)c(C=NCCN2CCN(C(=O)c3ccccc3)CC2)c(=O)n(C)c1=O	9.6*	.	4	8	1	8	1
CCC1(OC(=O)c2ccccc2)CC(C)N(C)CC1C (stereo not drawn)	7.0*	.	0	0	-3	1	-3
O=C(N/N=C/c1c(O)n(Cc2ccc(F)cc2)c(=S)[nH]c1=O)c1ccncc1	3	9	-1	-1	2	-11	.
CCOC(=O)C1SC2(C(F)(F)F)CC1(O)c1c(C)cc(C)nc1O2 (stereo not drawn)	1	.	2	4	-3	11	.
Cc1ccc(-n2c(-c3cccs3)nc3ccccc3c2=O)cc1	9.3*	2	-1	-5	0	21	-4
COc1cc2ccc(=O)oc2c2ccoc12	12*	1	1	-5	-1	9	0
CC(O)CNc1ccc([N+](=O)[O-])c2cccnc12 (stereo not drawn)	0	.	-2	7	-5	-11	.
CC(=NCCN1CCOCC1)c1c(O)n(-c2ccccc2C)c(=O)[nH]c1=O	12*	.	5	0	1	2	-1
CC(C)(C)C(=O)c1cn(CC(=O)NCc2ccco2)c2ccccc12	0	-11	-2	4	-1	5	.
CCN(CC)C(=O)COc1cc(C)cc2oc(=O)c3c(c12)CCCC3	6.6*	.	0	-3	2	16	2
Cn1c(O)c(C=NCCOc2ccc(Cl)cc2)c(=O)n(C)c1=O	-1	10	-1	3	0	-3	.
CCOC(=O)C(c1c(O)c2ccccc2oc1=O)c1c(O)c2ccccc2oc1=O	.	3	0	7	1	.	.
CCC(=NCCN1CCOCC1)c1c(O)n(-c2ccccc2C)c(=O)[nH]c1=O	0	4	0	-1	1	6	.
O=c1oc2ccccc2c(O)c1C(c1ccccn1)c1c(O)c2ccccc2oc1=O	8.0*	1	1	-4	1	2	-4
COc1ccc2c(c1)/C(=C/c1cnc[nH]1)C(=O)N2	19*	48	-3	1	-14	31	-3
